This is an account of results in ChEMBL document CHEMBL1123736, “Dihydropyridazinone cardiotonics: synthesis and inotropic activity of 5'-(1,4,5,6-tetrahydro-6-oxo-3-pyridazinyl)spiro[cycloalkane- 1,3'-[3H]indol]-2'(1'H)-ones” (J Med Chem, 1987).

Structures are written as SMILES.

In assay [1] the test system is Canis familiaris. The experiment in a line: Increased heart rate in anesthetized dogs after intravenous administration. It is filed as functional, Canis lupus familiaris.
Assay [2] concerns the target Phosphodiesterase; PDE3 & PDE4. The experiment in a line: (§1) Inhibition of Sarcoplasmic Reticulum cAMP Phosphodiesterase from canine myocardium. In kind it is tissue-based, Canis lupus familiaris. Summed up:
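PDE came from free sarcoplasmic reticulum vesicles (fraction E) of canine ventricles, stored at -80 °C. Two-step assay with 1 μM cAMP substrate, run 60 min at room temperature (22 ± 2 °C). Enzyme was added to hydrolyze less than 20% of the substrate.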

Assay [3] has as its system Canis familiaris. The experiment in a line: Myocardial contractility in anesthetized dogs on intravenous administration. In kind it is functional. Particulars: Canis lupus familiaris, Myocardium. Put shortly:
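Open-chest, pentobarbital-anesthetized dogs. Right ventricular contractility was measured with a Walton-Brodie strain-gauge arch sutured to the ventricle, baseline 50 g tension. Increasing iv doses via the femoral vein at 5-min intervals; peak responses recorded; vehicle controls given. ED50 by linear regression, mean ± SEM (n > 2) or mean ± range (n = 2).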

The test system of assay [4] is Canis familiaris. The experiment in a line: Decreased mean arterial blood pressure in anesthetized dogs after intravenous administration. It is filed as functional, Canis lupus familiaris.
For assay [5], the target named is Phosphodiesterase; PDE3 & PDE4. Described as §1. In kind it is tissue-based, Canis lupus familiaris. Summed up: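 PDE came from free sarcoplasmic reticulum vesicles (fraction E) of canine ventricles, stored at -80 °C. Two-step assay with 1 μM cAMP substrate, run 60 min at room temperature (22 ± 2 °C). Enzyme was added to hydrolyze less than 20% of the substrate. Inhibitors were dissolved in DMSO, with 2.5% v/v carryover. IC50 and 95% confidence limits were obtained by regression of the logit transformation.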
This is another data set of the same source.

One may read the IC50 as the concentration needed to halve the response being measured. Read a low IC50 as inhibition by little substance. One may read the ED50 as the dose at which the effect has come halfway, by size or by number of responders. A lower ED50 goes with greater potency. In the case of `O=C1CCC(c2ccc3c(c2)C2(CCCC2)C(=O)N3)=NN1`, the “Increase in HR” value in the assay on Canis familiaris [1] is listed as 14%. In assay [2], the IC50 is 0.93 µM. The compound further gave an ED50 with Canis familiaris [3] of 0.133 mg/kg. Further, in the assay on Canis familiaris [4], the “Decrease in MAP” value is 17%.
For `O=C1CCC(c2ccc3c(c2)C2(CCC2)C(=O)N3)=NN1`, in that order: 13%, 0.29 µM, 0.0348 mg/kg and 17%.
`CC1CC(=O)NN=C1c1ccc2c(c1)C1(CC1)C(=O)N2` (stereo not given): the “Increase in HR” value in the assay on Canis familiaris [1] stood at 17%. This compound also gave an IC50 in assay [2] of 0.013 µM. Further, it took a dose of 0.0015 mg/kg to reach the 50% effect level with Canis familiaris [3] (ED50). In the assay with Canis familiaris [4], the “Decrease in MAP” value is given as 35%.
In the case of `CC1CC(O)=NN=C1c1ccc(-n2ccnc2)cc1` (stereo not given) [CI-930], in the assay with Canis familiaris [3], the ED50 was 0.013 mg/kg.
On the same count and under the same terms, in the case of `O=C1CCC(c2ccc(-n3ccnc3)cc2)=NN1` [IMAZODAN] it was 0.045 mg/kg.
A word on the Ki: it is the dissociation constant of the complex between target and ligand, obtained from inhibition or displacement. Low readings indicate higher affinity, high ones lower affinity. In assay [5], `CC1(C)C(=O)Nc2ccc(C3=NNC(=O)CC3)cc21` [INDOLIDAN] came in with a Ki of 80 nM. Moreover, in the assay with Canis familiaris [1], the “Increase in HR” value is 11.8%. The same compound had an IC50 in assay [2] of 0.13 µM. In the assay with Canis familiaris [3], this compound displayed an ED50 of 0.0068 mg/kg. The “Decrease in MAP” value in the assay on Canis familiaris [4] was 15.2%.
As to `Cc1[nH]c(=O)c(C#N)cc1-c1ccncc1` [MILRINONE], in the assay with Canis familiaris [3], the 50% effect level (ED50) was put at a dose of 0.037 mg/kg.
